ChEMBL document CHEMBL1777776, “Identification of 2-mercaptohexanoic acids as dual inhibitors of 5-lipoxygenase and microsomal prostaglandin E₂ synthase-1” (Bioorg Med Chem, 2011)
Active and inactive are the calls of the source. No cut-off for these calls is given here.

How the values were obtained:
[1] = molecular target: T1, Polyunsaturated fatty acid 5-lipoxygenase (Homo sapiens) (UniProt P09917); assay: Inhibition of human recombinant 5-lipoxygenase expressed in Escherichia coli BL21 assessed as enzyme product formation using arachidonic acid as substrate at 1 uM after 10 mins by RP-HPLC analysis
T1 sequence (whole entry): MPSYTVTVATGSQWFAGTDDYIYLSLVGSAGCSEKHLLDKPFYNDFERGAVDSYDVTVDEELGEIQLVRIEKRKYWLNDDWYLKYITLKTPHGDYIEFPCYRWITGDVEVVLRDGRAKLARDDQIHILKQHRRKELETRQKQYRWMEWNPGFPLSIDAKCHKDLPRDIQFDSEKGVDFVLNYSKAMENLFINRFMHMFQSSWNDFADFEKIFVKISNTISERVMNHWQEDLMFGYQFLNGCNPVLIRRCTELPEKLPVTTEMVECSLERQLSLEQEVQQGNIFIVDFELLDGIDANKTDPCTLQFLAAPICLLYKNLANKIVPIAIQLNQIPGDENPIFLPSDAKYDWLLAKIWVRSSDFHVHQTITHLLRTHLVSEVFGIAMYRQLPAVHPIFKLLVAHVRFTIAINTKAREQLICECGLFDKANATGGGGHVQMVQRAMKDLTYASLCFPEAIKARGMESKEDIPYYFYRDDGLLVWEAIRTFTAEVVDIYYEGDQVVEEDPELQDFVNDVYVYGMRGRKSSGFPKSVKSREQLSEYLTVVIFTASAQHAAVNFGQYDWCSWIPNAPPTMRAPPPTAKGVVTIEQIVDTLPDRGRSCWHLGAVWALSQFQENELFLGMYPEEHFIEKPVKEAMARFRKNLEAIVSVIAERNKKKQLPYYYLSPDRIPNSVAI
Outline: (§1)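 Human 5-LO expressed in E. coli BL21 (pT3-5LO), affinity-purified and used at once. 0.5 µg enzyme in 1 ml PBS/EDTA with 1 mM ATP preincubated with compound 5–10 min at 4 °C, then warmed 30 s at 37 °C. Reaction started with 2 mM CaCl₂ and AA (routinely 20 µM), with or without 1 µM 13(S)-HpODE. Run 10 min at 37 °C, stopped with ice-cold methanol, products analysed by HPLC. Washout: 10-fold dilution (10 to 1 µM).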

[2] = molecular target: T2, Polyunsaturated fatty acid 5-lipoxygenase (Homo sapiens, UniProt P09917); assay: Inhibition of 5-lipoxygenase in A23187-stimulated human PMNL assessed as enzyme product formation preincubated 15 mins by RP-HPLC analysis in presence of exogenous arachidonic acid
T2 sequence (P09917 whole entry): T1 sequence (whole entry)
Outline: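 Freshly isolated human PMNL (5 × 10⁶/ml PGC buffer: PBS pH 7.4, 1 mg/ml glucose, 1 mM CaCl₂) preincubated with compound 15 min at 37 °C. Stimulated with 2.5 µM A23187 plus exogenous AA for 10 min at 37 °C. Stopped with methanol, PGB₁ added as internal standard, lipoxygenase products analysed by HPLC. Mean of n = 3–5.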

[3] = molecular target: T3, Prostaglandin G/H synthase 1 (Ovis aries) (UniProt P05979); assay: Inhibition of ovine COX1 assessed as residual activity at 10 uM after 5 mins
T3 sequence (whole entry): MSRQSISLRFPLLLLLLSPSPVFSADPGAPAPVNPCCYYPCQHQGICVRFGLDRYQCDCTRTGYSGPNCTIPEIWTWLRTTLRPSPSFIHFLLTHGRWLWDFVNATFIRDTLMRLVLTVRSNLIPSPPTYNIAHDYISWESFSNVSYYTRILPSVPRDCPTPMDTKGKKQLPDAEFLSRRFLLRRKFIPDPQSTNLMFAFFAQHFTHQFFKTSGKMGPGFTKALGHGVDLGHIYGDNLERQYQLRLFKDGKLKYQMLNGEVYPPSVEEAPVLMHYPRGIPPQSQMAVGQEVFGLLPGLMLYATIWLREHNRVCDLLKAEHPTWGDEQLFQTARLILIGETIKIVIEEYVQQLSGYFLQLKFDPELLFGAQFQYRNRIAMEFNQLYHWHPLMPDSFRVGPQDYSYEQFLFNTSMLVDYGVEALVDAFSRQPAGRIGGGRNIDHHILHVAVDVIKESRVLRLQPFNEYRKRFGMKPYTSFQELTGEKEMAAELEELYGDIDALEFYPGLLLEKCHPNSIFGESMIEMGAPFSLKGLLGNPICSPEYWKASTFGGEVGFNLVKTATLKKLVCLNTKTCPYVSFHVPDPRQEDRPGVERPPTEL
Outline: (§2)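 Ovine COX-1 (50 units) or human recombinant COX-2 (20 units) in 1 ml 100 mM Tris pH 8 with 5 mM glutathione, 5 µM haemoglobin and 100 µM EDTA. Preincubated with 10 µM compound 5 min at 4 °C, warmed 60 s at 37 °C. Started with AA (5 µM for COX-1, 2 µM for COX-2), run 5 min at 37 °C. 12-HHT extracted and analysed by HPLC. n = 3.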

[4] = molecular target: T2, Polyunsaturated fatty acid 5-lipoxygenase; assay: Inhibition of human recombinant 5-lipoxygenase expressed in Escherichia coli BL21 assessed as enzyme product formation using arachidonic acid as substrate after 10 mins by RP-HPLC analysis; outline: as §1
A549 = assay: Cytotoxicity against human A549 cells assessed as cell viability at 10 uM after 16 hrs by MTT assay; type: cell-based; conditions: a549, 5 h, in the assay text read “5 hrs” for “16 hrs”
Outline: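 A549 cells plated at 4 × 10⁴ cells per well, incubated 16 h at 37 °C, 5% CO₂, then exposed to 10 µM compound or DMSO (≤0.3% final) for 5 h. MTT added for 4 h, formazan solubilized with SDS in 20 mM HCl, absorbance at 595 nm read relative to vehicle-treated cells.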

Prostaglandin E synthase = molecular target: T4, Prostaglandin E synthase (Homo sapiens, UniProt O14684); assay: Inhibition of mPGES-1 in human IL-1beta-stimulated A549 cell microsomes assessed as reduction of PGE2 formation from PGH2 after 15 mins; parameters: species or system Microsome
T4 sequence (O14684 whole entry): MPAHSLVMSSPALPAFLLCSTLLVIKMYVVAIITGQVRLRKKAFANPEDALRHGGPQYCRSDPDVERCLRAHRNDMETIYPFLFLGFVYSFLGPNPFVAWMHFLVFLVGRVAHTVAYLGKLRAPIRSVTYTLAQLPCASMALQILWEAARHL
Outline: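 Microsomes from A549 cells stimulated 72 h with IL-1β (1 ng/ml), diluted to 50 µg/ml in 0.1 M potassium phosphate pH 7.4 with 2.5 mM glutathione. Preincubated with compound (1% DMSO final) 15 min at 4 °C. Reaction started with 20 µM PGH₂, run 1 min at 4 °C, stopped with FeCl₂/citric acid containing 11β-PGE₂; PGE₂ quantified. Mean of n = 3–5.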

[5] = molecular target: T5, Prostaglandin G/H synthase 2 (Homo sapiens) (UniProt P35354); assay: Inhibition of human recombinant COX2 assessed as residual activity at 10 uM after 5 mins; outline: as §2
T5 sequence (whole entry): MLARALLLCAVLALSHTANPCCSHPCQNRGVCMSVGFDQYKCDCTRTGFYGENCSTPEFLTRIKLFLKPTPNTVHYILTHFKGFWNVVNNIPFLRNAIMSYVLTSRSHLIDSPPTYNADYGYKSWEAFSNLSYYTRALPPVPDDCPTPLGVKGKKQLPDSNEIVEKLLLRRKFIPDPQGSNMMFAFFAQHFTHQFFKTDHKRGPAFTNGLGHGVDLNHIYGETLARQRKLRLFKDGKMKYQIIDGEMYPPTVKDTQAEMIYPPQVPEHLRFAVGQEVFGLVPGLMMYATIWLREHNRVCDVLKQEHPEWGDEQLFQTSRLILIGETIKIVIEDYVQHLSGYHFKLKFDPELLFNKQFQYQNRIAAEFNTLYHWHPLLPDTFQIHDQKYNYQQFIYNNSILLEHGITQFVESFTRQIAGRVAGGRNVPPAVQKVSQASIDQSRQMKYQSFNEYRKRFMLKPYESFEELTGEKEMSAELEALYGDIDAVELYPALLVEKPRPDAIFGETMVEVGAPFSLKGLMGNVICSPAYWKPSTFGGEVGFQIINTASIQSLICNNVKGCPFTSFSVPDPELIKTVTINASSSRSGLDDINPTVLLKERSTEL

SMILES: CC(C)c1ccc2c(c1)c(SC(C)(C)C)c(CC(C)(C)C(=O)O)n2Cc1ccc(Cl)cc1
- inhibition [1]: inactive

SMILES: CCCCC(Sc1ccc(OCCCOc2ccc(Cl)c(C(F)(F)F)c2)cc1)C(=O)O (configuration not stated)
- IC50 [2]: 1500 nM
- Activity [3]: 71.3%
- IC50 [4]: 2000 nM
- Activity (A549): Non-toxic
- IC50 (Prostaglandin E synthase): 1700 nM
- inhibition [5]: inactive
